Data published in ChEMBL document CHEMBL2331191, “Design and synthesis of novel 1,2,3-triazole-dithiocarbamate hybrids as potential anticancer agents” (Eur J Med Chem, 2013).

Columns and labels:
MGC-803 [1] = test: Cell cycle arrest in human MGC803 cells assessed as accumulation at G0/G1 phase at 1 umol/L after 24 hrs by propidium iodide staining-based flow cytometric analysis (reference value: 43.68%); assay type: functional
MGC-803 [2] = test: Cell cycle arrest in human MGC803 cells assessed as accumulation at G0/G1 phase at 0.25 umol/L after 24 hrs by propidium iodide staining-based flow cytometric analysis (reference value: 43.68%); assay type: functional
MGC-803 [3] = test: Induction of apoptosis in human MGC803 cells assessed as live cells at 0.5 umol/L after 12 hrs by annexin-V-FITC/propidium iodide staining-based flow cytometric analysis (reference value: 88.9%); assay type: functional
Outline: (§1)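 MGC-803 cells were plated at 5.0×10^4 cells/mL, held 12 h at 37 °C, then given complete medium (blank) or compound at 0, 0.25, 0.5 or 1.0 µmol/L for 12 h. Quadrants: live (annexin−/PI−), early apoptotic (annexin+/PI−), late apoptotic (annexin+/PI+), damaged (annexin−/PI+).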

MGC-803 [4] = test: Cell cycle arrest in human MGC803 cells assessed as accumulation at G2/M phase at 0.25 to 1 umol/L by propidium iodide staining-based flow cytometric analysis; assay type: functional; settings: TDE = time-dependent effect
MGC-803 [5] = test: Induction of apoptosis in human MGC803 cells assessed as early apoptotic cells at 0.25 umol/L after 12 hrs by annexin-V-FITC/propidium iodide staining-based flow cytometric analysis (reference value: 3.7%); assay type: functional; outline: as §1
MGC-803 [6] = test: Induction of apoptosis in human MGC803 cells assessed as early apoptotic cells at 1 umol/L after 12 hrs by annexin-V-FITC/propidium iodide staining-based flow cytometric analysis (reference value: 3.7%); assay type: functional; outline: as §1
MGC-803 [7] = test: Cell cycle arrest in human MGC803 cells assessed as accumulation at G2/M phase at 1 umol/L after 12 hrs by propidium iodide staining-based flow cytometric analysis (reference value: 17.59%); assay type: functional
MGC-803 [8] = test: Induction of apoptosis in human MGC803 cells assessed as live cells at 0.25 umol/L after 12 hrs by annexin-V-FITC/propidium iodide staining-based flow cytometric analysis (reference value: 88.9%); assay type: functional; outline: as §1
MGC-803 [9] = test: Cell cycle arrest in human MGC803 cells assessed as accumulation at G2/M phase at 1 umol/L after 24 hrs by propidium iodide staining-based flow cytometric analysis (reference value: 15.12%); assay type: functional
MGC-803 [10] = test: Cell cycle arrest in human MGC803 cells assessed as accumulation at G2/M phase at 0.25 umol/L after 12 hrs by propidium iodide staining-based flow cytometric analysis (reference value: 17.59%); assay type: functional
[11] = Cytotoxicity against human EC109 cells assessed as growth inhibition after 72 hrs by MTT assay; assay type: functional, cell-based; settings: ECa-109, 72 h
Outline: (§2)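 Exponentially growing cells were seeded at 5×10^3 per well and held 24 h at 37 °C. Medium was then replaced with fresh medium containing a range of concentrations, and cells were exposed for 72 h. MTT (5 mg/mL) was added for 4 h at 37 °C, formazan was dissolved in DMSO and A570 was read. Triplicate wells per concentration, three experiments. IC50 was taken from dose–response curves of inhibition ratio.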

MGC-803 [12] = test: Induction of apoptosis in human MGC803 cells assessed as damaged cells at 0.25 umol/L after 12 hrs by annexin-V-FITC/propidium iodide staining-based flow cytometric analysis (reference value: 1.9%); assay type: functional; outline: as §1
MGC-803 [13] = test: Induction of apoptosis in human MGC803 cells assessed as late apoptotic cells at 0.5 umol/L after 12 hrs by annexin-V-FITC/propidium iodide staining-based flow cytometric analysis (reference value: 5.5%); assay type: functional; outline: as §1
MGC-803 [14] = test: Ratio of 5-fluorouracil IC50 to compound IC50 for growth inhibition of human MGC803 cells; assay type: functional
Outline: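 The IC50 ratio uses MGC-803 values from the 72 h MTT assay: cells seeded at 5×10^3 per well, compound exposure 72 h, MTT 4 h at 37 °C, A570 read after DMSO solubilization. Triplicate wells, three experiments. IC50 values were taken from dose–response curves, with 5-fluorouracil as the reference.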

MGC-803 [15] = test: Induction of apoptosis in human MGC803 cells assessed as late apoptotic cells at 1 umol/L after 12 hrs by annexin-V-FITC/propidium iodide staining-based flow cytometric analysis (reference value: 5.5%); assay type: functional; outline: as §1
MGC-803 [16] = test: Cell cycle arrest in human MGC803 cells assessed as accumulation at S phase at 0.5 umol/L after 12 hrs by propidium iodide staining-based flow cytometric analysis (reference value: 41.43%); assay type: functional
MGC-803 [17] = test: Induction of apoptosis in human MGC803 cells assessed as live cells at 1 umol/L after 12 hrs by annexin-V-FITC/propidium iodide staining-based flow cytometric analysis (reference value: 88.9%); assay type: functional; outline: as §1
MGC-803 [18] = test: Cell cycle arrest in human MGC803 cells assessed as accumulation at G2/M phase after 12 to 24 hrs by propidium iodide staining-based flow cytometric analysis; assay type: functional
MGC-803 [19] = test: Cell cycle arrest in human MGC803 cells assessed as accumulation at S phase at 0.25 umol/L after 24 hrs by propidium iodide staining-based flow cytometric analysis (reference value: 39.56%); assay type: functional
MGC-803 [20] = test: Cell cycle arrest in human MGC803 cells assessed as accumulation at G2/M phase at 0.25 umol/L after 24 hrs by propidium iodide staining-based flow cytometric analysis (reference value: 15.12%); assay type: functional
MGC-803 [21] = test: Induction of apoptosis in human MGC803 cells assessed as early apoptotic cells at 0.5 umol/L after 12 hrs by annexin-V-FITC/propidium iodide staining-based flow cytometric analysis (reference value: 3.7%); assay type: functional; outline: as §1
MGC-803 [22] = test: Cell cycle arrest in human MGC803 cells assessed as accumulation at S phase at 1 umol/L after 24 hrs by propidium iodide staining-based flow cytometric analysis (reference value: 39.56%); assay type: functional
MGC-803 [23] = test: Cytotoxicity against human MGC803 cells assessed as growth inhibition after 72 hrs by MTT assay; assay type: functional, cell-based; settings: MGC-803, 72 h; outline: as §2
MGC-803 [24] = test: Cell cycle arrest in human MGC803 cells assessed as accumulation at S phase at 0.5 umol/L after 24 hrs by propidium iodide staining-based flow cytometric analysis (reference value: 39.56%); assay type: functional
MGC-803 [25] = test: Induction of apoptosis in human MGC803 cells assessed as late apoptotic cells at 0.25 umol/L after 12 hrs by annexin-V-FITC/propidium iodide staining-based flow cytometric analysis (reference value: 5.5%); assay type: functional; outline: as §1
MGC-803 [26] = test: Cell cycle arrest in human MGC803 cells assessed as accumulation at G0/G1 phase at 0.5 umol/L after 24 hrs by propidium iodide staining-based flow cytometric analysis (reference value: 43.68%); assay type: functional
MGC-803 [27] = test: Cell cycle arrest in human MGC803 cells assessed as accumulation at G2/M phase at 0.5 umol/L after 24 hrs by propidium iodide staining-based flow cytometric analysis (reference value: 15.12%); assay type: functional
MGC-803 [28] = test: Cell cycle arrest in human MGC803 cells assessed as accumulation at G0/G1 phase at 1 umol/L after 12 hrs by propidium iodide staining-based flow cytometric analysis (reference value: 39.17%); assay type: functional
MGC-803 [29] = test: Induction of apoptosis in human MGC803 cells after 12 hrs by annexin-V-FITC/propidium iodide staining-based flow cytometric analysis; assay type: functional, cell-based; outline: as §1
PC-3 = test: Cytotoxicity against human PC3 cells assessed as growth inhibition after 72 hrs by MTT assay; assay type: functional, cell-based; settings: PC-3, 72 h; outline: as §2
MGC-803 [30] = test: Cell cycle arrest in human MGC803 cells assessed as accumulation at S phase at 1 umol/L after 12 hrs by propidium iodide staining-based flow cytometric analysis (reference value: 41.43%); assay type: functional
MGC-803 [31] = test: Induction of apoptosis in human MGC803 cells assessed as damaged cells at 0.5 umol/L after 12 hrs by annexin-V-FITC/propidium iodide staining-based flow cytometric analysis (reference value: 1.9%); assay type: functional; outline: as §1
MGC-803 [32] = test: Cell cycle arrest in human MGC803 cells assessed as accumulation at G2/M phase at 0.5 umol/L after 12 hrs by propidium iodide staining-based flow cytometric analysis (reference value: 17.59%); assay type: functional
MCF7 = test: Cytotoxicity against human MCF7 cells assessed as growth inhibition after 72 hrs by MTT assay; assay type: functional, cell-based; settings: MCF7, 72 h; outline: as §2
MGC-803 [33] = test: Cell cycle arrest in human MGC803 cells assessed as accumulation at G0/G1 phase at 0.25 umol/L after 12 hrs by propidium iodide staining-based flow cytometric analysis (reference value: 39.17%); assay type: functional
MGC-803 [34] = test: Cell cycle arrest in human MGC803 cells assessed as accumulation at S phase at 0.25 umol/L after 12 hrs by propidium iodide staining-based flow cytometric analysis (reference value: 41.43%); assay type: functional
MGC-803 [35] = test: Induction of apoptosis in human MGC803 cells assessed as damaged cells at 1 umol/L after 12 hrs by annexin-V-FITC/propidium iodide staining-based flow cytometric analysis (reference value: 1.9%); assay type: functional; outline: as §1
MGC-803 [36] = test: Cell cycle arrest in human MGC803 cells assessed as accumulation at G0/G1 phase at 0.5 umol/L after 12 hrs by propidium iodide staining-based flow cytometric analysis (reference value: 39.17%); assay type: functional

CC(C)(C)OC(=O)N1CCN(C(=S)SCc2cn(Cc3ccccc3Cl)nn2)CC1
Activity (MGC-803 [1]): 1.62% | Activity (MGC-803 [2]): 27.21% | Activity (MGC-803 [3]): 74.1% | Activity (MGC-803 [4]): tde | Activity (MGC-803 [5]): 7.7% | Activity (MGC-803 [6]): 35.1% | Activity (MGC-803 [7]): 64.1% | Activity (MGC-803 [8]): 84.8% | Activity (MGC-803 [9]): 80.05% | Activity (MGC-803 [10]): 22.2% | IC50 [11]: 11.9 µM | Activity (MGC-803 [12]): 1.9% | Activity (MGC-803 [13]): 8.4% | Ratio IC50 (MGC-803 [14]): 14 | Activity (MGC-803 [15]): 8.1% | Activity (MGC-803 [16]): 36.01% | Activity (MGC-803 [17]): 54.6% | Activity (MGC-803 [18]): Dose-dependent effect | Activity (MGC-803 [19]): 34.35% | Activity (MGC-803 [20]): 38.75% | Activity (MGC-803 [21]): 14.6% | Activity (MGC-803 [22]): 10.67% | IC50 (MGC-803 [23]): 0.49 µM | Activity (MGC-803 [24]): 14.81% | Activity (MGC-803 [25]): 5.5% | Activity (MGC-803 [26]): 9.13% | Activity (MGC-803 [27]): 68.1% | Activity (MGC-803 [28]): 11.95% | Activity (MGC-803 [29]): Dose-dependent effect | IC50 (PC-3): 12.5 µM | Activity (MGC-803 [30]): 30.36% | Activity (MGC-803 [31]): 2.9% | Activity (MGC-803 [32]): 34.29% | IC50 (MCF7): 6.09 µM | Activity (MGC-803 [33]): 38.7% | Activity (MGC-803 [34]): 39.06% | Activity (MGC-803 [35]): 2.3% | Activity (MGC-803 [36]): 30.04%
